Converted amounts (≈) assume the structure as drawn.
Assays:
[1] = tested on: Escherichia coli; experiment: Minimum inhibitory concentration required for growth inhibition of Escherichia coli DC2 4353
[2] = tested on: Staphylococcus aureus; experiment: Minimum inhibitory concentration required for growth inhibition of Staphylococcus aureus 2865
[3] = tested on: Klebsiella pneumoniae; experiment: Minimum inhibitory concentration required for growth inhibition of Klebsiella pneumoniae 4005
[4] = tested on: Enterococcus faecalis; experiment: Minimum inhibitory concentration required for growth inhibition of Streptococcus faecalis 2864
[5] = tested on: Enterobacter cloacae; experiment: Minimum inhibitory concentration required for growth inhibition of cloacae 2647
[6] = tested on: Serratia marcescens; experiment: Minimum inhibitory concentration required for growth inhibition of Serratia marcescens 2840
[7] = tested on: D-alanine--D-alanine ligase (Enterococcus faecalis); experiment: ATP dependent inhibition of D-alanine--D-alanine ligase after 4 hours at 10 uM concentration
[8] = tested on: Proteus vulgaris; experiment: Minimum inhibitory concentration required for growth inhibition of proteus vulgaris 2829
[9] = tested on: Pseudomonas aeruginosa; experiment: Minimum inhibitory concentration required for growth inhibition of Pseudomonas aeruginosa 4279
[10] = tested on: D-alanine--D-alanine ligase (Enterococcus faecalis); experiment: ATP dependent inhibition of D-alanine--D-alanine ligase after 24 hours at 10 uM concentration
[11] = tested on: Escherichia coli; experiment: Minimum inhibitory concentration required for growth inhibition of Escherichia coli 2891
[12] = tested on: Salmonella typhimurium; experiment: Minimum inhibitory concentration required for growth inhibition of Salmonella Typhimurium 3860; settings: Salmonella enterica subsp. enterica serovar Typhimurium
[13] = tested on: Proteus vulgaris; experiment: Minimum inhibitory concentration required for inhibition of D-alanyl-D-alanine ligase from proteus vulgaris 2829; format: functional
Outline: (§1)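 Organisms were mostly subcultured from agar into trypticase soy broth, 35 °C for 20 h; Pseudomonas was shaken at 250 rpm. MIC was the lowest concentration giving no visible growth or fewer than five colonies per spot.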

[14] = tested on: Enterobacter cloacae; experiment: Minimum inhibitory concentration required for inhibition of D-alanyl-D-alanine ligase from cloacae 2647; format: functional
Outline: as §1

[15] = tested on: Serratia marcescens; experiment: Minimum inhibitory concentration required for inhibition of D-alanyl-D-alanine ligase from Serratia marcescens 2840; format: functional
Outline: as §1

[16] = tested on: Salmonella typhimurium; experiment: Minimum inhibitory concentration required for inhibition of D-alanyl-D-alanine ligase from Salmonella Typhimurium 3860; format: functional, Salmonella enterica subsp. enterica serovar Typhimurium; settings: Salmonella enterica
Outline: as §1

[17] = tested on: Klebsiella pneumoniae; experiment: Minimum inhibitory concentration required for inhibition of D-alanyl-D-alanine ligase from Klebsiella pneumoniae 4005; format: functional
Outline: as §1

[18] = tested on: Pseudomonas aeruginosa; experiment: Minimum inhibitory concentration required for inhibition of D-alanyl-D-alanine ligase from Pseudomonas aeruginosa 4279; format: functional
Outline: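 Inocula were subcultured from agar into trypticase soy broth and grown at 35 °C for 20 h, with the Pseudomonas strain shaken at 250 rpm. MIC was taken as the lowest concentration giving no visible growth or fewer than five colonies per inoculation spot.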

[19] = tested on: Escherichia coli; experiment: Minimum inhibitory concentration required for inhibition of D-alanyl-D-alanine ligase from Escherichia coli Tem 2+ 4351; format: functional
Outline: as §1

[20] = tested on: Staphylococcus aureus; experiment: Minimum inhibitory concentration required for inhibition of D-alanyl-D-alanine ligase from Staphylococcus aureus 2865; format: functional
Outline: as §1

[21] = tested on: Escherichia coli; experiment: Minimum inhibitory concentration required for inhibition of D-alanyl-D-alanine ligase from Escherichia coli 2891; format: functional
Outline: as §1

[22] = tested on: Escherichia coli; experiment: Minimum inhibitory concentration required for inhibition of D-alanyl-D-alanine ligase from Escherichia coli DC2 4353; format: functional
Outline: as §1

[23] = tested on: Enterococcus faecalis; experiment: Minimum inhibitory concentration required for inhibition of D-alanyl-D-alanine ligase from Streptococcus faecalis 2864; format: functional
Outline: as §1

[24] = tested on: Klebsiella pneumoniae; experiment: The inhibition of D-alanyl-D-alanine ligase from Klebsiella pneumoniae 4005 in the presence of F-D-Ala ug/mL; format: functional
[25] = tested on: Enterococcus faecalis; experiment: Minimum inhibitory concentration required for inhibition of D-alanyl-D-alanine ligase from Streptococcus faecalis 2864 in the presence of F-D-Ala ug/mL; format: functional
[26] = tested on: Escherichia coli; experiment: Minimum inhibitory concentration required for inhibition of D-alanyl-D-alanine ligase from Escherichia coli Tem 2+ 4351 in the presence of F-D-Ala ug/mL; format: functional
[27] = tested on: Pseudomonas aeruginosa; experiment: Minimum inhibitory concentration required for inhibition of D-alanyl-D-alanine ligase from Pseudomonas aeruginosa 4279 in the presence of F-D-Ala ug/mL; format: functional

SMILES | MIC [1] [µg/mL] | MIC [2] [µg/mL] | MIC [3] [µg/mL] | MIC [4] [µg/mL] | MIC [5] [µg/mL] | MIC [6] [µg/mL] | inhibition [7] [%] | MIC [8] [µg/mL] | MIC [9] [µg/mL] | inhibition [10] [%] | MIC [11] [µg/mL] | MIC [12] [µg/mL] | MIC [17] [µg/mL] | MIC [18] [µg/mL] | MIC [19] [µg/mL] | MIC [23] [µg/mL] | further results
CSC(CP(=O)(O)C(C)N)C(=O)O (centres undefined) | 64 (≈ 282 µM) | > 256 | 128 (≈ 563 µM) | 4 (≈ 17.6 µM) | 128 (≈ 563 µM) | 256 (≈ 1130 µM) | 96 | 4 (≈ 17.6 µM) | 64 (≈ 282 µM) | 96 |  |  |  |  |  |  | 
CCC(CP(=O)(O)C(C)N)C(=O)O (centres undefined) | 8 (≈ 38.2 µM) | > 256 |  | 2 (≈ 9.56 µM) | 256 (≈ 1220 µM) | > 256 |  | 128 (≈ 612 µM) |  |  | 256 (≈ 1220 µM) | > 256 |  |  |  |  | 
CCCCCCCC(CP(=O)(O)[C@@H](C)N)C(=O)O (some centres undefined) |  |  |  |  |  |  | 75 |  |  | 53 |  |  | 64 (≈ 229 µM) | > 256 | 128 (≈ 458 µM) | 64 (≈ 229 µM) | MIC [13]: 128 µg/mL (≈ 458 µM); MIC [14]: 256 µg/mL (≈ 917 µM); MIC [15]: > 256 µg/mL; MIC [16]: 128 µg/mL (≈ 458 µM); MIC [20]: 128 µg/mL (≈ 458 µM); MIC [21]: 128 µg/mL (≈ 458 µM); MIC [22]: 32 µg/mL (≈ 115 µM)
C[C@@H](CP(=O)(O)[C@@H](C)N)C(=O)O |  |  |  |  |  |  |  |  |  |  |  |  | 128 (≈ 656 µM) | 128 (≈ 656 µM) | 128 (≈ 656 µM) | 128 (≈ 656 µM) | MIC [24]: 128 µg/mL; MIC [25]: 8 µg/mL; MIC [26]: 128 µg/mL; MIC [27]: 128 µg/mL
CC(N)P(=O)(O)CC(CCCc1ccccc1)C(=O)O (centres undefined) | 128 (≈ 428 µM) | 256 (≈ 855 µM) | 256 (≈ 855 µM) | 256 (≈ 855 µM) | > 256 | > 256 |  | > 256 | > 256 |  | 128 (≈ 428 µM) | 128 (≈ 428 µM) |  |  |  |  | 
